The text below walks through data of article PMC9361925 (RSC Advances, 2022).

Experiment [1] relates to epidermoid carcinoma (KB, ATCC number CCL-17). As to conditions: read-out: IC50 KB; KB cells; cited from earlier work.
Experiment [2] has as its system human embryonic kidney (HEK-293, ATCC number CRL-1573) cell line. The settings on record: read-out: IC50 Hek-293; non-cancerous Hek-293 cells; cited from earlier work.
In experiment [3] the test system is hepatocellular carcinoma (HepG2, ATCC number HB-8065). The settings on record: read-out: IC50 HepG2; HepG2 cells; cited from earlier work.
Experiment [4] concerns SK-Lu-1 cells. As to conditions: read-out: IC50 SK-Lu-1; cited from earlier work.
In experiment [5] the test system is breast (MCF7, HTB-22™) cancer cell line. The settings on record: read-out: IC50 MCF7; MCF7 cells; cited from earlier work.
Experiment [6] relates to hepatocellular carcinoma (HepG2, ATCC number HB-8065). The experiment can be described thus: MTT cytotoxicity assay, HepG2 cells. The experiment is classed as cell-based. As to conditions: Homo sapiens, HepG2, 72 h, read-out: IC50 HepG2. Summed up:
(§1)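 Log-phase cells in DMEM with 7–10% FBS and penicillin/streptomycin (37 °C, 5% CO2) seeded at 3 × 10^4 cells per mL. Exposed 3 days to test compound in DMSO at 1.00, 0.25, 0.0625 and 0.0156 μg mL−1. MTT (5 mg mL−1 stock in 0.1 M PBS, pH 7.4) added for 4 h at 37 °C; formazan dissolved in DMSO, absorbance at 540 nm. Growth inhibition calculated relative to untreated controls.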

Experiment [7] has as its system breast (MCF7, HTB-22™) cancer cell line. As to the kind of experiment: MTT cytotoxicity assay, MCF7 cells. The experiment is classed as cell-based. The settings on record: Homo sapiens, MCF7, 72 h, read-out: IC50 MCF7. Summed up: as §1
The subject of experiment [8] is human embryonic kidney (HEK-293, ATCC number CRL-1573) cell line. As to the kind of experiment: MTT cytotoxicity assay, Hek-293 cells. The experiment is classed as cell-based. The settings on record: HEK293, 72 h, read-out: IC50 Hek-293. Summed up:
as §1

Experiment [9] deals with lung (A549) cancer cell line. As to the kind of experiment: MTT cytotoxicity assay, A549 cells. Type of experiment: cell-based. As to conditions: Homo sapiens, A549, 72 h, read-out: IC50 A549. Summed up:
as §1

Experiment [10] deals with epidermoid carcinoma (KB, ATCC number CCL-17). The experiment can be described thus: MTT cytotoxicity assay, KB cells. Type of experiment: cell-based. The settings on record: Homo sapiens, 72 h, read-out: IC50 KB. Summed up: as §1
Experiment [11] deals with SK-Lu-1 cells. As to the kind of experiment: Cell cycle analysis by flow cytometry. Type of experiment: cell-based, human. The settings on record: 24 h. Summed up: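 Log-phase SK-LU-1 cells (3 × 10^5 per 25 cm2 flask) treated 24 h with test compound at 0.08, 0.16 or 0.32 μM. Controls: DMSO 0.05%, ellipticine 1.3 μM, vincristine 0.4 and 4 μM. Cells were PBS-washed and fixed in ice-cold 70% ethanol at −20 °C for 2 h. They were then treated with RNase A (1 mg mL−1, 37 °C, 15 min), stained with PI for 30 min and analysed by flow cytometry.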

The subject of experiment [12] is SK-Lu-1 cells. The experiment can be described thus: Annexin V FITC and PI flow cytometry assay for apoptosis. The experiment is classed as cell-based, human. As to conditions: 24 h; for % Necrotic cells: Annexin-V/PI (Q2-1); for % Late apoptosis cells: Annexin-V/PI (Q2-2); for % Early apoptosis cells: Annexin-V/PI (Q2-4); for % Total apoptosis cells: early + late. Summed up:
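SK-LU-1 cells (3 × 10^5 per 25 cm2 flask; DMEM, 7–10% FBS, penicillin/streptomycin, 37 °C, 5% CO2) exposed 24 h to test compound. Controls: DMSO 0.5%, ellipticine 1.3 μM, vincristine 0.4 and 4 μM. Cells were harvested, washed in cold PBS and resuspended in annexin-binding buffer. They were stained with FITC-annexin V plus PI (100 μg mL−1 working solution) for 15 min at room temperature, then diluted and analysed by flow cytometry.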

Read-outs that look alike come from different tables or passages of the source.

As to `O=C1OCC2=C1C(c1ccccc1)C1=C(N2)C(=O)c2ccccc2C1=O` (centres unmarked) [5d, 11-(Phenyl)-4,11-dihydrobenzo[g]furo[3,4-b]quinoline-1,5,10(3H)-trione], the IC50 in experiment [1] was 1540 ± 10 nM; in [2], 1340 ± 10 nM; in [3], less than 44 nM; in the experiment with SK-Lu-1 cells [4], less than 44 nM; in experiment [5], 1980 ± 40 nM.
As to `O=C1OCC2=C1C(c1ccccc1O)C1=C(N2)C(=O)c2ccccc2C1=O` (centres unmarked) [5h, 11-(2-Hydroxyphenyl)-4,11-dihydrobenzo[g]furo[3,4-b]quinoline-1,5,10(3H)-trione], the concentration for half-maximal inhibition (IC50) is 630 ± 20 nM in [6]; 1610 ± 30 nM in [7]; 2030 ± 60 nM in experiment [8]; 430 ± 10 nM in [9]; 570 ± 20 nM in experiment [10].
`O=C1OCC2=C1C(c1ccc(O)cc1)C1=C(N2)C(=O)c2ccccc2C1=O` (centres unmarked) [5i, 11-(4-Hydroxyphenyl)-4,11-dihydrobenzo[g]furo[3,4-b]quinoline-1,5,10(3H)-trione]: the IC50 in [6] was greater than 2500 nM; in experiment [7], 2230 ± 60 nM; in [8] it was 6460 ± 150 nM; in [9] it was 1590 ± 30 nM; in [10], greater than 2500 nM.
Regarding `O=C1OCC2=C1C(c1ccc([N+](=O)[O-])cc1)C1=C(N2)C(=O)c2ccccc2C1=O` (centres unmarked) [5j, 11-(4-Nitrophenyl)-4,11-dihydrobenzo[g]furo[3,4-b]quinoline-1,5,10(3H)-trione], the half-maximal inhibitory concentration (IC50) is greater than 2500 nM in [6]; greater than 2500 nM in experiment [7]; 7170 ± 160 nM in experiment [8]; 1120 ± 40 nM in experiment [9]; greater than 2500 nM in experiment [10].
For the compound `N#Cc1ccc(C2C3=C(COC3=O)NC3=C2C(=O)c2ccccc2C3=O)cc1` (centres unmarked) [5k, 4-(1,5,10-Trioxo-1,3,4,5,10,11-hexahydrobenzo[g]furo[3,4-b]quinolin-11-yl)benzonitrile], the IC50 in [6] was greater than 2500 nM; in experiment [7], greater than 2500 nM; in experiment [8], greater than 20000 nM; in experiment [9], 2030 ± 50 nM; in [10] it was greater than 2500 nM.
Take `COc1ccc(C2C3=C(COC3=O)NC3=C2C(=O)c2ccccc2C3=O)cc1OC` (centres unmarked) [5l, 11-(3,4-Dimethoxyphenyl)-4,11-dihydrobenzo[g]furo[3,4-b]quinoline-1,5,10(3H)-trione]: the IC50 in experiment [6] was found to be 530 ± 20 nM; in [7] it was 2280 ± 70 nM; in experiment [8] it was 2230 ± 80 nM; in experiment [9], 1100 ± 20 nM; in [10], 520 ± 20 nM.
On the same counts, the results for `COc1cc(C2C3=C(COC3=O)NC3=C2C(=O)c2ccccc2C3=O)cc(OC)c1OC` (centres unmarked) [5m, 11-(3,4,5-Trimethoxyphenyl)-4,11-dihydrobenzo[g]furo[3,4-b]quinoline-1,5,10(3H)-trione] are 20 ± 10 nM, 120 ± 30 nM, 30 ± 10 nM, 620 ± 20 nM and 20 ± 10 nM.
`O=C1OCC2=C1C(c1cccnc1)C1=C(N2)C(=O)c2ccccc2C1=O` (centres unmarked) [5n, 11-(Pyridin-3-yl)-4,11-dihydrobenzo[g]furo[3,4-b]quinoline-1,5,10(3H)-trione]: the IC50 in [6] was greater than 2500 nM; in experiment [7] it was 1960 ± 40 nM; in experiment [8], 1810 ± 50 nM; in [9] it was 610 ± 20 nM; in experiment [10], 620 ± 10 nM.
`O=C1OCC2=C1C(c1ccc(Br)cn1)C1=C(N2)C(=O)c2ccccc2C1=O` (centres unmarked) [5o, 11-(5-Bromopyridin-2-yl)-4,11-dihydrobenzo[g]furo[3,4-b]quinoline-1,5,10(3H)-trione]: the IC50 was greater than 2500 nM in [6]; greater than 2500 nM in experiment [7]; greater than 20000 nM in experiment [8]; greater than 2500 nM in [9]; greater than 2500 nM in experiment [10].
As for `Cc1c2ccncc2c(C)c2c1[nH]c1ccccc12` [Ellipticine, reference compound], in the experiment on SK-Lu-1 cells [11] (SK-LU-1, 1.3 μM), the “Percentage of cell by phases, % G0/G1” value worked out at 10.09%; the “Percentage of cell by phases, % G2/M” value is recorded as 71.29%; the “Percentage of cell by phases, % S” value stood at 12.52%. Also, in the experiment on SK-Lu-1 cells [12] (SK-LU-1, 1.3 μM), the “% Necrotic cells” value is 3.00%, the “% Late apoptosis cells” value stood at 25.71%, the “% Early apoptosis cells” value turned out to be 28.22% and the “% Total apoptosis cells” value is listed as 53.93%. In addition, the IC50 in experiment [6] worked out at 1510 ± 50 nM. Besides, in experiment [7], the IC50 worked out at 1820 ± 30 nM. In addition, in experiment [8], the IC50 was determined as 6180 ± 110 nM. For the same compound, the IC50 in [9] was determined as 1600 ± 20 nM. The IC50 in experiment [10] was 1150 ± 10 nM.
On to `CC[C@]1(O)C[C@H]2CN(CCc3c([nH]c4ccccc34)[C@@](C(=O)OC)(c3cc4c(cc3OC)N(C=O)[C@H]3[C@@](O)(C(=O)OC)[C@H](OC(C)=O)[C@]5(CC)C=CCN6CC[C@]43[C@@H]65)C2)C1` [Vincristine, reference compound], for which, in the experiment with SK-Lu-1 cells [11] (SK-LU-1, 0.4 μM), the “Percentage of cell by phases, % G0/G1” value came out at 52.28%; the “Percentage of cell by phases, % G2/M” value was determined as 6.72%; the “Percentage of cell by phases, % S” value amounted to 38.19%. In addition, in the experiment on SK-Lu-1 cells [11] (SK-LU-1, 4.0 μM), the “Percentage of cell by phases, % G0/G1” value is 0.07%; the “Percentage of cell by phases, % G2/M” value came out at 82.57%; the “Percentage of cell by phases, % S” value was found to be 13.93%. In addition, in the experiment on SK-Lu-1 cells [12] (SK-LU-1, 0.4 μM), the “% Necrotic cells” value was found to be 4.15%, the “% Late apoptosis cells” value was 3.66%, the “% Early apoptosis cells” value was 15.13% and the “% Total apoptosis cells” value is on record as 18.79%. For the same compound, in the experiment on SK-Lu-1 cells [12] (SK-LU-1, 4.0 μM), the “% Necrotic cells” value stood at 3.62%, the “% Late apoptosis cells” value was determined as 4.71%, the “% Early apoptosis cells” value was 19.93% and the “% Total apoptosis cells” value was 24.64%.
